Results: ChEMBL document CHEMBL4184225, “Discovery of selective 2,4-diaminoquinazoline toll-like receptor 7 (TLR 7) agonists” (Bioorg Med Chem Lett, 2018)

Key:
[1] = Cmax in Sprague-Dawley rat liver at 10 mg/kg, po
[2] = AUClast in Sprague-Dawley rat liver at 10 mg/kg, po; format: ADME, organism-based; details: in vivo
Procedure, shortened: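 Healthy male Sprague-Dawley rats given a single oral dose of 10 mg/kg. Portal vein plasma, systemic plasma and liver sampled. Cmax and Tmax determined, and AUC over 0–last. Liver/plasma ratio calculated from AUC(0-last).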

Rattus norvegicus = experiment: Plasma clearance in Sprague-Dawley rat at 2.5 mg/kg, iv relative hepatic blood flow; format: ADME, organism-based; details: in vivo
[3] = Plasma clearance in Sprague-Dawley rat at 2.5 mg/kg, iv; format: ADME, organism-based
[4] = AUClast in C57BL/6 mouse plasma at 1 mg/kg, po administered as single dose; format: ADME, organism-based; set-up: dose 1 mg/kg, time 0 - last, route oral
Procedure, shortened: (§1)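 Healthy C57BL/6 mice given a single oral dose (1 or 5 mg/kg). Plasma and liver drug levels measured over time to give Tmax, Cmax and AUC0-last. Three mice per time point, reported as geometric mean.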

Mus musculus [5] = experiment: Induction of IFN-alpha production in C57BL/6 mouse plasma assessed as peak IFN-alpha level at 1 mg/kg, po administered as single dose by ELISA; format: functional
Procedure, shortened: (§2)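 Healthy C57BL/6 mice given a single oral dose (1 or 5 mg/kg). Mouse IFN-α measured by ELISA in plasma and liver homogenates over time. Peak level (Fmax) and time of peak recorded. Three mice per time point, reported as geometric mean.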

[6] = Cmax in C57BL/6 mouse liver at 1 mg/kg, po administered as single dose; format: ADME, organism-based; set-up: dose 1 mg/kg, route oral
Procedure, shortened: as §1

[7] = AUClast in C57BL/6 mouse liver at 1 mg/kg, po administered as single dose; format: ADME, organism-based; set-up: dose 1 mg/kg, time 0 - last, route oral
Procedure, shortened: as §1

Mus musculus [8] = experiment: Induction of IFN-alpha production in C57BL/6 mouse liver assessed as peak IFN-alpha level at 1 mg/kg, po administered as single dose by ELISA; format: functional
Procedure, shortened: as §2

Mus musculus [9] = experiment: Induction of IFN-alpha production in C57BL/6 mouse liver assessed as time for peak induction of IFN-alpha at 1 mg/kg, po administered as single dose by ELISA; format: functional
Procedure, shortened: as §2

[10] = Tmax in C57BL/6 mouse at 1 mg/kg, po administered as single dose; format: ADME, organism-based; details: in vivo
Procedure, shortened: as §1

Mus musculus [11] = experiment: Induction of IFN-alpha production in C57BL/6 mouse plasma assessed as time for peak induction of IFN-alpha at 1 mg/kg, po administered as single dose by ELISA; format: functional
Procedure, shortened: as §2

[12] = Cmax in C57BL/6 mouse plasma at 1 mg/kg, po administered as single dose; format: ADME, organism-based; set-up: dose 1 mg/kg, route oral
Procedure, shortened: as §1

[13] = AUClast in C57BL/6 mouse plasma at 5 mg/kg, po administered as single dose; format: ADME, organism-based; set-up: dose 5 mg/kg, route oral, time 0 - last
Procedure, shortened: as §1

[14] = Cmax in C57BL/6 mouse liver at 5 mg/kg, po administered as single dose; format: ADME, organism-based; set-up: dose 5 mg/kg, route oral; details: in vivo
Procedure, shortened: as §1

[15] = Tmax in C57BL/6 mouse at 5 mg/kg, po administered as single dose; format: ADME, organism-based; details: in vivo
Procedure, shortened: as §1

Mus musculus [16] = experiment: Induction of IFN-alpha production in C57BL/6 mouse liver assessed as time for peak induction of IFN-alpha at 5 mg/kg, po administered as single dose by ELISA; format: functional
Procedure, shortened: as §2

Mus musculus [17] = experiment: Induction of IFN-alpha production in C57BL/6 mouse plasma assessed as time for peak induction of IFN-alpha at 5 mg/kg, po administered as single dose by ELISA; format: functional
Procedure, shortened: as §2

[18] = Ratio of drug level in liver to plasma in C57BL/6 mouse at 1 mg/kg, po administered as single dose; format: ADME, organism-based; details: liver and plasma, 5 mg/kg, in the assay text read “5 mg/kg” for “1 mg/kg”
Procedure, shortened: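 Single oral dose to healthy C57BL/6 mice. Liver and plasma drug exposure measured, three mice per time point as geometric mean, and expressed as liver-to-plasma ratio.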

[19] = Cmax in C57BL/6 mouse plasma at 5 mg/kg, po administered as single dose; format: ADME, organism-based; set-up: dose 5 mg/kg, route oral
Procedure, shortened: as §1

Mus musculus [20] = experiment: Induction of IFN-alpha production in C57BL/6 mouse plasma assessed as peak IFN-alpha level at 5 mg/kg, po administered as single dose by ELISA; format: functional
Procedure, shortened: as §2

[21] = AUClast in C57BL/6 mouse liver at 5 mg/kg, po administered as single dose; format: ADME, organism-based; details: in vivo
Procedure, shortened: as §1

Mus musculus [22] = experiment: Induction of IFN-alpha production in C57BL/6 mouse liver assessed as peak IFN-alpha level at 5 mg/kg, po administered as single dose by ELISA; format: functional
Procedure, shortened: as §2

Molecule `CCCCNc1nc(N)nc2cccc(C(=O)N(C)Cc3ccccc3)c12` has a Cmax [1] of 369 ng/g, an AUClast [2] of 1064 ng·h/g and a CL (Rattus norvegicus) of 79%. For the same molecule, the clearance [3] was 3.3 L/h/kg.

In the case of `CCCCNc1nc(N)nc2ccccc12`, the Cmax [1] is reported as 2030 ng/g, the AUC(0-t) [4] is reported as 0.003 µg·h/mL and the Fmax (Mus musculus [5]) is reported as 315 pg/mL. The AUClast [2] was 6450 ng·h/g, the Cmax [6] was 0.207 µg/mL and the AUC(0-t) [7] was 0.133 µg·h/mL. The Fmax (Mus musculus [8]) was 200 pg/mg, the Time (Mus musculus [9]) was 1 h and the Tmax [10] was 30 min. The clearance [3] was 9.78 L/h/kg, the Time (Mus musculus [11]) was 1 h and the Cmax [12] was 0.003 µg/mL.

For `CCCCNc1nc(N)nc2cccc(C(=O)N[C@@H](C)c3ccccc3)c12`, the Cmax [1] was 4930 ng/g, the AUC(0-t) [13] was 0.365 µg·h/mL and the AUClast [2] was 15841 ng·h/g. For the same molecule, the Cmax [14] was 3230 ng/g, the Tmax [15] was 60 min and the Time (Mus musculus [16]) was 4 h. It also gave a Time (Mus musculus [17]) of 4 h, a Kp [18] of 23 and a Cmax [19] of 0.142 µg/mL. It also gave an Fmax (Mus musculus [20]) of 2800 pg/mL, an AUClast [21] of 6619 ng·h/g and an Fmax (Mus musculus [22]) of 325 pg/mg.
